Values after ≈ are worked out from the molar mass of the structure shown. Active and inactive are the calls of the source. The calls are words filed in the database; no cut-off is given here.
How the values were obtained:
Haemophilus influenzae = assay: Antimicrobial activity against Haemophilus influenzae ATCC 19418 after 24 hrs by two-fold broth dilution method; assay type: functional; conditions: ATCC 19418, 24 h
Outline: (§1)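 Bacteria were cultivated on Mueller Hinton medium and inoculated at 5·10⁵ bacteria/mL. Compounds were dissolved in DMSO, with DMSO loaded as the negative control. Samples were incubated at 37 °C for 24 h. The dilution susceptibility method followed the NCCLS standard for aerobically growing bacteria.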

Candida tropicalis [1] = assay: Antimicrobial activity against Candida tropicalis ATCC 1369 up to 100 ug/ml after 48 hrs by two-fold broth dilution method; assay type: functional, organism-based
Outline: (§2)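 Fungi (yeasts C. tropicalis and S. cerevisiae, mould A. niger) grown in Sabouraud dextrose broth. Inoculum was 1·10³ fungi/mL. Compounds were dissolved in DMSO, which was also loaded as the negative control. Incubation was 30 °C for 48 h. The broth dilution method followed NCCLS reference methods for yeasts and filamentous fungi.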

Saccharomyces cerevisiae [2] = assay: Antimicrobial activity against Saccharomyces cerevisiae ATCC 9763 up to 100 ug/ml after 48 hrs by two-fold broth dilution method; assay type: functional, organism-based; outline: as §2
Staphylococcus aureus = assay: Antimicrobial activity against Staphylococcus aureus ATCC 6538 after 24 hrs by two-fold broth dilution method; assay type: functional; conditions: ATCC 6538, 24 h; outline: as §1
Escherichia coli = assay: Antimicrobial activity against Escherichia coli ATCC 8739 after 24 hrs by two-fold broth dilution method; assay type: functional; conditions: ATCC 8739, 24 h; outline: as §1
Bacillus spizizenii = assay: Antimicrobial activity against Bacillus subtilis ATCC 6633 after 24 hrs by two-fold broth dilution method; assay type: functional; conditions: ATCC 6633, 24 h; outline: as §1
Aspergillus niger [3] = assay: Antimicrobial activity against Aspergillus niger ATCC 6275 up to 100 ug/ml after 48 hrs by two-fold broth dilution method; assay type: functional, organism-based; outline: as §2
Aspergillus niger [4] = assay: Antimicrobial activity against Aspergillus niger ATCC 6275 after 48 hrs by two-fold broth dilution method; assay type: functional; conditions: ATCC 6275, 48 h; outline: as §2
Candida tropicalis [5] = assay: Antimicrobial activity against Candida tropicalis ATCC 1369 after 48 hrs by two-fold broth dilution method; assay type: functional; conditions: ATCC 1369, 48 h; outline: as §2
Saccharomyces cerevisiae [6] = assay: microbe, parasite or virus in culture; conditions: ATCC 9763, 48 h

| SMILES | MIC (Haemophilus influenzae) | Activity (Candida tropicalis [1]) | Activity (Saccharomyces cerevisiae [2]) | MIC (Staphylococcus aureus) | MIC (Escherichia coli) | MIC (Bacillus spizizenii) | Activity (Aspergillus niger [3]) | MIC (Aspergillus niger [4]) | MIC (Candida tropicalis [5]) | MIC (Saccharomyces cerevisiae [6]) |
| --- | --- | --- | --- | --- | --- | --- | --- | --- | --- | --- |
| Cc1ccc(-c2c(F)cc3c(=O)c(C(=O)O)cn(C4CC4)c3c2[N+](=O)[O-])cc1 | 30 ng/mL (≈ 0.0785 µM) | inactive | inactive | 150 ng/mL (≈ 0.392 µM) | 3000 ng/mL (≈ 7.85 µM) | 15 ng/mL (≈ 0.0392 µM) | inactive | – | – | – |
| COc1ccc(-c2c(F)cc3c(=O)c(C(=O)O)cn(C4CC4)c3c2[N+](=O)[O-])cc1 | 150 ng/mL (≈ 0.377 µM) | inactive | inactive | 150 ng/mL (≈ 0.377 µM) | 25000 ng/mL (≈ 62.8 µM) | 30 ng/mL (≈ 0.0753 µM) | inactive | – | – | – |
| O=C(O)c1cn(C2CC2)c2c([N+](=O)[O-])c(-c3ccccc3)c(F)cc2c1=O | 150 ng/mL (≈ 0.407 µM) | inactive | inactive | 150 ng/mL (≈ 0.407 µM) | 3000 ng/mL (≈ 8.15 µM) | 15 ng/mL (≈ 0.0407 µM) | inactive | – | – | – |
| O=C(O)c1cn(C2CC2)c2c([N+](=O)[O-])c(-c3ccc(F)cc3)c(F)cc2c1=O | 70 ng/mL (≈ 0.181 µM) | inactive | inactive | 150 ng/mL (≈ 0.388 µM) | 3000 ng/mL (≈ 7.77 µM) | 15 ng/mL (≈ 0.0388 µM) | inactive | – | – | – |
| COc1c(C)cc(-c2c(F)cc3c(=O)c(C(=O)O)cn(C4CC4)c3c2[N+](=O)[O-])cc1C | 15 ng/mL (≈ 0.0352 µM) | inactive | inactive | 3 ng/mL (≈ 0.00704 µM) | 25000 ng/mL (≈ 58.6 µM) | 0.07 ng/mL (≈ 0.000164 µM) | inactive | – | – | – |
| Clc1ccc(COC(Cn2ccnc2)c2ccc(Cl)cc2Cl)c(Cl)c1 (stereo unspecified) [MICONAZOLE] | – | inactive | inactive | – | – | – | inactive | 3000 ng/mL (≈ 7.21 µM) | 6000 ng/mL (≈ 14.4 µM) | 12000 ng/mL (≈ 28.8 µM) |
